Most compounds without a hit are left out; they make up all but 2.3% or so of the library.
ADAM10 inh – inhibits human ADAM10 | recombinant ADAM10, EDANS/DABCYL FRET peptide cleavage, 3 h | hit rate 0.62% among 370,000 | inhibition, % at 7 µM;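 active = inhibition above a per-campaign cutoff equal to the mean of compounds falling between control-based bounds plus 3 SD, cut at about 20% in these data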
ADAM17 inh – inhibitors of human ADAM17; hit rate 0.83% among 370,000; recombinant ADAM17, EDANS/DABCYL FRET peptide cleavage; inhibition, % at 6.95 µM;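 active = inhibition above the mean of compounds lying between control limits plus 3 SD, set per campaign, cut at about 8.5% in these data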
Tn7 DDE FP – DD(E)-Tn7 binding inhibition, primary FP screen; inhibition, % at 8.3 µM; hit rate 0.13% among 370,000; AID 720508; P02675; FP displacement of FITC-Tn7 peptide from fibrin DD(E); 0% = median of compound wells per plate;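 active = inhibition above the mean of compounds falling within the control limits plus 3 SD of them, cut at about 14% in these data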
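Assay system: human fibrin DD(E). Input: DD(E) 2 µM final. Medium: Tris buffer with calcium and detergent, pH 7.8. Compound dosing: single point at 8.3 µM. Timing: 10 min plus 3 h, room temperature. Technique: fluorescence polarization of the labelled Tn7 tracer. Read-out: percent inhibition. Replicates: singlicate testing.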
PLC-beta3 inh – inhibitors of human phospholipase C beta3. Q01970. Purified PLC-beta3, fluorogenic substrate, fluorescence. inhibition, % at 12.2 µM. hit rate 0.18% among 370,000; in the data active = inhibition above about 11%
Target sequence (Q01970 whole entry, looked up): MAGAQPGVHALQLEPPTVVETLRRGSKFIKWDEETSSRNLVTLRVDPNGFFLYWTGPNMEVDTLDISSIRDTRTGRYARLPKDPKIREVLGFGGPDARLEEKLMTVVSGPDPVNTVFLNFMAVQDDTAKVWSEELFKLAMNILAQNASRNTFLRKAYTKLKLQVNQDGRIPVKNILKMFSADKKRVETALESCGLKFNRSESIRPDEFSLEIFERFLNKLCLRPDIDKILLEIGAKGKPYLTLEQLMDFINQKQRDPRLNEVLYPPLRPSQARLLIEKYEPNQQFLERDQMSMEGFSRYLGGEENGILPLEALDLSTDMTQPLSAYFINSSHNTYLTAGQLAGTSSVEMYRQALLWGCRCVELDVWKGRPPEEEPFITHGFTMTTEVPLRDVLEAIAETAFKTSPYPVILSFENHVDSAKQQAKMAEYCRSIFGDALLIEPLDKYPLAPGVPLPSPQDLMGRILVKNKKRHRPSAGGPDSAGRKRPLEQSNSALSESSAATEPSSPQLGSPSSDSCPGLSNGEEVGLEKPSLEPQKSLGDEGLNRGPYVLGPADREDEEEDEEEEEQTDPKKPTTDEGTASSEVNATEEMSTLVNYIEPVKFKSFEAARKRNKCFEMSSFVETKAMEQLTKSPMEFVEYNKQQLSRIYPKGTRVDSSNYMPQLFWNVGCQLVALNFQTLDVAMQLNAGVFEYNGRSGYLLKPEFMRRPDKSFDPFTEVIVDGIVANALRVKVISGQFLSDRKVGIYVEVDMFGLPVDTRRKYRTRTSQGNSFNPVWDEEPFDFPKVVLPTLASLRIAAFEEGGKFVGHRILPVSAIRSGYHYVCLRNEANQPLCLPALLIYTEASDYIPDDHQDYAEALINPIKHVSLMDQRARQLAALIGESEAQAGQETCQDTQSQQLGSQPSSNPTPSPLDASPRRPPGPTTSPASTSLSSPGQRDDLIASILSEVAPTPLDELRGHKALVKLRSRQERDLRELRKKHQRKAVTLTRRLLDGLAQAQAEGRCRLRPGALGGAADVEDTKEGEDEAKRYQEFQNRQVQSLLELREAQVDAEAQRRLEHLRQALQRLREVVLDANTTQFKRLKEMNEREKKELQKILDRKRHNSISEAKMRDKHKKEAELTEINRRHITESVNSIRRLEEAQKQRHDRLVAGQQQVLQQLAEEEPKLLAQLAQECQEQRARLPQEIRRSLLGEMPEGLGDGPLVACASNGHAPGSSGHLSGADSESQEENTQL
DDE Tn6 FP inh – disrupts Tn6 cyclic peptide binding to fibrin D-Dimer-E complex; P02675; Fibrin DD(E) TRITC-Tn6 fluorescence polarization displacement; inhibition, % at 8.3 µM; hit rate 0.21% among 370,000;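 active = inhibition above a per-campaign cutoff: mean of compounds within control limits plus 3 SD, cut at about 15% in these data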
PLC-gamma1 inh – inhibitors of human phospholipase C gamma1 | P19174 | AID 720700 | hit rate 0.84% among 370,000 | inhibition, % at 12.2 µM | purified PLC-gamma1, fluorogenic substrate, fluorescence; in the data active = inhibition above about 9.5%
ADAM10 confirm – human ADAM10 inhibition, confirmation; ADAM10 QFRET peptide cleavage, EDANS fluorescence; hit rate 1% among 2,100; AID 743208; inhibition, % at 6.95 µM; shares compounds with ADAM10 inh;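 active = inhibition above about 20% chosen separately for each screening run, limit read from the data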
ADAM17 counter – ADAM17 inhibition, counter-screen for ADAM10 exosite hits. inhibition, % at 6.95 µM. ADAM17 QFRET peptide cleavage, EDANS fluorescence. hit rate 0.5% among 2,100. shares compounds with ADAM10 inh;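 active = mean triplicate inhibition above the solvent-only control wells' mean plus 3 SD, cut at about 12% in these data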
Large screens that a line does not name were inactive (follow-up assays come after a bar, where shown).

Cc1cccc(OCCNC(=O)c2ccc(Oc3ccc(C(F)(F)F)cc3[N+](=O)[O-])cc2)c1	ADAM10 inh 26 | ADAM10 confirm inactive | ADAM17 counter inactive
CCn1nc(C(=O)OC(C(=O)c2c[nH]c3ccccc23)c2ccccc2)c2ccccc2c1=O (centres undefined)	ADAM10 inh 24.1 | ADAM10 confirm inactive | ADAM17 counter inactive
CCC(=O)Nc1cnc(NC(=O)c2cccc(F)c2)cc1C	none
CC(C)N1CCCCC(NC(=O)c2ccc(-c3ccccc3)cc2)C1=O (centres undefined)	none
Nn1c(SCC(=O)NC2CCCCC2)nnc1-c1cc(-c2ccc(Cl)cc2)n[nH]1	none
CCNc1nc(NC(C)C)nc(SCCOc2ccc(C)cc2)n1	ADAM10 inh 24 | ADAM10 confirm inactive | ADAM17 counter inactive
CC(=O)Nc1ccc(C(CCCc2ccccc2)C2=CCCCC2)cc1 (centres undefined)	none
O=C(NNC(=O)c1ccncc1)Nc1ccccc1	none
CC(=O)c1ccccc1-c1csc2ncnc(Sc3nnnn3C)c12	ADAM10 inh 76.1 | ADAM10 confirm inactive | ADAM17 counter inactive
COc1ccc(OCC(=O)NNC(=O)c2ccc3c(=O)n4c(nc3c2)CCC4)cc1	ADAM10 inh 71 | ADAM10 confirm inactive | ADAM17 counter inactive
O=C(COc1ccc(Cl)cc1)NNC(=O)c1ccc2c(=O)n3c(nc2c1)CCC3	ADAM10 inh 81 | ADAM10 confirm inactive | ADAM17 counter inactive
COc1ccc(OC)c(S(=O)(=O)N2CCC(C(=O)NCc3cccs3)CC2)c1	none
CSc1nc2cc(Oc3cccc(Cl)c3Cl)c(Cl)cc2[nH]1	ADAM10 inh 20.1 | ADAM10 confirm inactive | ADAM17 counter inactive
CCOC(=O)N1C(=O)C[C@](Sc2ccc(OC)cc2)(C(=O)N(C)C)[C@H]1c1ccc(OC)cc1	none
CCC(c1nnnn1C(C)C)N1CCN(C2CCCC2)CC1 (centres undefined)	ADAM10 inh 74 | ADAM10 confirm inactive | ADAM17 counter inactive
COc1ccc2c(Cl)c(C(=O)N/N=C/c3ccc4c(c3)OCO4)sc2c1	none
CC1CC(C)CN(C(=S)SCc2nc(N)nc(Nc3ccccc3)n2)C1 (centres undefined)	ADAM10 inh 28 | ADAM10 confirm inactive | ADAM17 counter inactive
CC(Nc1nc(-c2ccccc2)nc2ccccc12)c1ccccc1 (centres undefined)	ADAM10 inh 29, ADAM17 inh 11 | ADAM10 confirm inactive | ADAM17 counter inactive
COc1ccc(-c2nc(-c3ccccc3)c(-c3cc([N+](=O)[O-])ccc3C)[nH]2)cc1O	ADAM10 inh 30.7 | ADAM10 confirm inactive | ADAM17 counter inactive
COC(=O)[C@]12C[C@H](CC(=O)NCCc3ccccc3OC)C(=O)N(Cc3ccco3)C1=C[C@H](C(C)(C)C)O[C@@H]2C	none
COc1ccc(-c2cn[nH]c2-c2ccc(OCc3ccccc3F)cc2O)cc1OC	ADAM10 inh 23 | ADAM10 confirm inactive | ADAM17 counter inactive
O=C(Cc1ccc(Cl)c(Cl)c1)Nc1ccc(S(=O)(=O)Nc2ccon2)cc1	none
Cc1csc(NC(=O)c2cccc(Cn3nc(C)c(Br)c3C)c2)n1	ADAM10 inh 20 | ADAM10 confirm inactive | ADAM17 counter inactive
O=C1OCCN1C(=O)[C@H]1[C@H](c2ccc([N+](=O)[O-])cc2)C(c2cccc(Cl)c2)=NN1c1ccc(Br)cc1	ADAM10 inh 23.6 | ADAM10 confirm inactive | ADAM17 counter inactive
NC(=O)C1CCCN(C(=S)NCc2ccc3c(c2)OCO3)C1 (centres undefined)	none
Cc1cc(S(=O)(=O)NCC(c2ccccc2)c2ccccc2)ccc1-n1cnnn1	ADAM10 inh 20.4 | ADAM10 confirm inactive | ADAM17 counter inactive
OC1(Cc2ccccc2)CCN(c2ncnc3sccc23)CC1	none
O=C(COc1ccc(-c2nnco2)cc1)Nc1c(F)cccc1F	ADAM10 inh 84 | ADAM10 confirm inactive | ADAM17 counter inactive
COc1ccc(NC(=O)C2CCN(S(=O)(=O)c3ccc4c(c3)NC(=O)C(C)S4)CC2)cc1 (centres undefined)	none
Cc1oc(-c2ccccc2)cc1C(=O)Nc1ccc(N(C)C)cc1	ADAM10 inh 21.8 | ADAM10 confirm inactive | ADAM17 counter inactive
Cc1cc(C)c(OCC(=O)Nc2cccc(NC(=O)c3ccco3)c2)c(Br)c1	ADAM10 inh 21 | ADAM10 confirm inactive | ADAM17 counter inactive
O=C1CCCC2=C1Sc1ccc(Cl)cc1N2	none
Clc1ccc([C@H]2OC[C@@]3(CNCc4ccccc4)CS[C@H](c4ccc(Cl)cc4)N23)cc1	none
C[C@H](O)[C@@H]1C(=O)N2CCc3c([nH]c4c(-c5ccc6c(c5)OCO6)cccc34)[C@@H]2C[C@@H]1N(C)C(=O)OCc1ccccc1	none
COc1ccccc1NCC(O)COc1ccc(C(C)(C)C)cc1 (centres undefined)	ADAM10 inh 21 | ADAM10 confirm inactive | ADAM17 counter inactive
Cc1ccc(OCc2nnc(SCC(=O)Nc3ccc(S(N)(=O)=O)cc3)n2-c2ccc(Cl)cc2)cc1	none
Cc1ccc(C(=S)NCS(=O)(=O)c2ccc(C)cc2)cc1	ADAM10 inh 26.4 | ADAM10 confirm 21.4 | ADAM17 counter inactive
O=C(NCCNc1ccc([N+](=O)[O-])cc1C(F)(F)F)c1cccc(F)c1	ADAM10 inh 20.5 | ADAM10 confirm inactive | ADAM17 counter inactive
O=S1(=O)c2c(NCc3ccco3)cccc2Oc2ccccc2CN1Cc1cn(Cc2ccc(C(F)(F)F)cc2)nn1	none
O=S1(=O)c2c(cccc2N2CC[C@@H](O)C2)O[C@@H]2CCN1C2	none
CCCC1CCC2(CCCN2CCOC(=S)Nc2ccccc2)CC1 (centres undefined)	none
COc1ccc(CNCCC(c2ccc(OC(C)C)cc2)c2ccccc2OC)cc1 (centres undefined)	none
COc1cc(NC(=O)C2CCN(S(=O)(=O)c3cccc4nonc34)CC2)cc(OC)c1	ADAM10 inh 23.2 | ADAM10 confirm inactive | ADAM17 counter inactive
Cc1cc(=O)[nH]c(SCC(=O)Nc2cccc(C)c2C)n1	none
CCCCOc1cccc(C(=O)Nc2ccc(S(=O)(=O)Nc3nnc(CC)s3)cc2)c1	ADAM10 inh 21.3 | ADAM10 confirm inactive | ADAM17 counter inactive
